# Measured values from PMC12238359 (Scientific Reports, 2025).
# Assays:
# [1] = target: HDAC1 (Homo sapiens, UniProt Q13547); test: HDAC inhibitory assay, HDAC1; assay type: biochemical
# [2] = target: T1, HDAC6 (Homo sapiens, UniProt Q9UBN7); test: HDAC inhibitory assay, HDAC6; assay type: biochemical
# T1 sequence (Q9UBN7 1-1215): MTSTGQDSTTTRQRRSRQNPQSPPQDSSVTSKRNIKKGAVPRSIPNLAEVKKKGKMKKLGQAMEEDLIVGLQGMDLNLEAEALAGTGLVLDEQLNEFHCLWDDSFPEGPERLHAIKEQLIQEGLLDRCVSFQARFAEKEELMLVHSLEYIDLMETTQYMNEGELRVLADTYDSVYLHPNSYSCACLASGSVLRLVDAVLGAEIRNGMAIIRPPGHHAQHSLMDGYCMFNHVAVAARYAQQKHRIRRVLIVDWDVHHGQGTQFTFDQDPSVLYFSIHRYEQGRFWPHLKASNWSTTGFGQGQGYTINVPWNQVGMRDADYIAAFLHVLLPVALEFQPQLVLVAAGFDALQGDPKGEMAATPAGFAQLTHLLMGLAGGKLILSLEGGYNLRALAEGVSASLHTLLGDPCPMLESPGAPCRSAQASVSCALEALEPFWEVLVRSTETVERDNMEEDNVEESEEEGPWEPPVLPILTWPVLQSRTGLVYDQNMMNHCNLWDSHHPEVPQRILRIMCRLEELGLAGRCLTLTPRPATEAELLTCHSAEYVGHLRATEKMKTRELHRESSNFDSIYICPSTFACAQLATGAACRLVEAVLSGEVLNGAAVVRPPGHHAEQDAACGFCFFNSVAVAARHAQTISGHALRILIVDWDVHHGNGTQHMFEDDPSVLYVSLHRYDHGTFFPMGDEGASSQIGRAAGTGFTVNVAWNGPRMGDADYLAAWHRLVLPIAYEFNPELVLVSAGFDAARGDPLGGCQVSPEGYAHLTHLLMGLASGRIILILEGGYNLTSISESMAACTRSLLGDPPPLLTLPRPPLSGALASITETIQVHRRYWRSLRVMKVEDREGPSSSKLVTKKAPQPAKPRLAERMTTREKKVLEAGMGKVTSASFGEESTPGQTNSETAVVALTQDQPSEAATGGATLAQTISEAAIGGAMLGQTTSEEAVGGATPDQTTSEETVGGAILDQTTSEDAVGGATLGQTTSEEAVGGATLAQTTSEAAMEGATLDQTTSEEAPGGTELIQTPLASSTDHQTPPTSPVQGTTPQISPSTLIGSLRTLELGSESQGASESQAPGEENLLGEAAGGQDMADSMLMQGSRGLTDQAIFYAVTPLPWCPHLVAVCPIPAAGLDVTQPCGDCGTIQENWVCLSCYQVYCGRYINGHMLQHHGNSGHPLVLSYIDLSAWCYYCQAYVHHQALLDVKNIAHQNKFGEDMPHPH
# [3] = test system: HepG2; test: In vitro anti-proliferation assay; assay type: cell-based
# [4] = test system: acetylated H3/H4; test: Western blot of acetylated histone levels in HepG2 cells; assay type: cell-based; settings: HepG2, 0.2, 0.5 µM, 24 h
# Method in brief: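 HepG2 cells were exposed to the test compound for 24 h, then lysed in RIPA buffer with protease inhibitors (10 min on ice) and centrifuged at 4 °C. Protein was measured by BCA, and equal amounts were denatured at 100 °C for 5 min. Blots were run on 10–15% SDS-PAGE and transferred to PVDF. Anti-acetyl-H3 was used at 1:1000, overnight at 4 °C, then HRP secondary antibody for 1 h at room temperature, with ECL detection. Bands were quantified against β-actin; mean ± SD of three separate experiments.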
# [5] = test system: HepG2 cells; test: Colony formation assay; assay type: cell-based; settings: HepG2, 14 days
# Method in brief: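 HepG2 cells were plated at 1000 per well in 6-well plates. After 24 h they were treated with a range of concentrations, with the medium refreshed every other day, and kept in fresh medium for 10–14 days. Colonies were fixed in methanol for 15 min, stained with 0.5% crystal violet for 15 min, photographed and counted manually.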
# [6] = test system: HepG2 cells; test: Cell cycle analysis by flow cytometry; assay type: cell-based; settings: HepG2, 0.5μM; for G2/M: control 25.34%; for S: control 32.99%; for G0/G1: control 41.67%
# [7] = test system: CDK4 and Cyclin D1; test: Western blot of cell cycle regulators; assay type: cell-based; settings: HepG2, 24 h
# Method in brief: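 For the immunoblot, HepG2 cells were treated at several concentrations for 24 h and lysed in RIPA buffer with protease inhibitors. Equal BCA-quantified protein was boiled for 5 min and resolved on 10–15% SDS-PAGE, then transferred to PVDF. Blots were blocked in 5% milk, incubated with primary antibody overnight at 4 °C and HRP secondary for 1 h, and detected by ECL. Band densities were quantified, with β-actin as loading control.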
# [8] = test system: HepG2 cells; test: Annexin V-FITC/PI apoptosis analysis; assay type: cell-based; settings: 48 h
# [9] = test system: Cl-PARP, Cl-caspase 3; test: Western blot of apoptotic proteins; assay type: cell-based; settings: HepG2, 24 h
# Method in brief: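 Treated HepG2 lysates (24 h exposure, RIPA buffer with protease inhibitors, BCA-normalised) were denatured at 100 °C for 5 min and run on 10–15% SDS-PAGE, then transferred to PVDF. Membranes were blocked in 5% milk, with primary antibody overnight at 4 °C and HRP secondary for 1 h at room temperature, and developed by ECL. Band intensity was normalised to β-actin; mean ± SD of three separate experiments.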
# [10] = test system: HepG2 cells; test: Reactive oxygen species; assay type: cell-based; settings: HepG2, 24 h
# [11] = test system: γH2AX; test: γH2AX immunofluorescence assay; assay type: cell-based; settings: HepG2, 24 h, in comparison to SAHA
# Method in brief: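 HepG2 cells were grown on coverslips at 1 × 10^5 per well and treated over a concentration range for 24 h. Cells were fixed in 4% formaldehyde, then blocked and permeabilised in PBS-BSA with 0.3% Triton X-100 for 15 min at room temperature. Anti-γH2AX was applied overnight at 4 °C, then goat anti-rabbit IgG (1:500) for 30 min at room temperature. Nuclei were counterstained with DAPI and imaged by confocal microscopy.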
# [12] = test system: HepG2 cells; test: Lactate dehydrogenase; assay type: cell-based; settings: HepG2, 24 h
# Method in brief: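 HepG2 cells were seeded at 1 × 10^4 per well and exposed to a range of test compound concentrations for 24 h. Culture supernatant was mixed with LDH detection reagent and kept 30 min in the dark at ambient temperature. OD was read at 490 nm, with each sample in triplicate.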
# [13] = test system: GSDME-N, Cl-caspase3; test: Western blot of pyroptosis markers; assay type: cell-based; settings: HepG2, 24 h
# Method in brief: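 HepG2 cells were treated 24 h at the indicated concentrations, then lysed in RIPA with protease inhibitors (10 min on ice, 4 °C spin). Protein was measured by BCA, and equal amounts were boiled 5 min at 100 °C, run on 10–15% SDS-PAGE and transferred to PVDF. Membranes were blocked in 5% milk, probed with primaries overnight at 4 °C, then HRP secondary 1 h at room temperature. Detection was by ECL, with densitometry against β-actin; data are mean ± SD of three experiments.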
# [14] = test system: HepG2 xenografts; test: HepG2 xenograft model; assay type: in vivo, BALB/c nude mice
# Method in brief: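 Male BALB/c nude mice, 5–6 weeks old, were housed under SPF conditions (25 °C, 65% humidity, 12-h light/dark). They were implanted subcutaneously with 1 × 10^6 HepG2 cells. […] Excised tumors were immunostained for Ac-H3, Ac-H4, cleaved caspase-3, GSDME-N and Ki67, then image-scored over 5 fields.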
# HDAC1, sequence (Q13547 whole entry): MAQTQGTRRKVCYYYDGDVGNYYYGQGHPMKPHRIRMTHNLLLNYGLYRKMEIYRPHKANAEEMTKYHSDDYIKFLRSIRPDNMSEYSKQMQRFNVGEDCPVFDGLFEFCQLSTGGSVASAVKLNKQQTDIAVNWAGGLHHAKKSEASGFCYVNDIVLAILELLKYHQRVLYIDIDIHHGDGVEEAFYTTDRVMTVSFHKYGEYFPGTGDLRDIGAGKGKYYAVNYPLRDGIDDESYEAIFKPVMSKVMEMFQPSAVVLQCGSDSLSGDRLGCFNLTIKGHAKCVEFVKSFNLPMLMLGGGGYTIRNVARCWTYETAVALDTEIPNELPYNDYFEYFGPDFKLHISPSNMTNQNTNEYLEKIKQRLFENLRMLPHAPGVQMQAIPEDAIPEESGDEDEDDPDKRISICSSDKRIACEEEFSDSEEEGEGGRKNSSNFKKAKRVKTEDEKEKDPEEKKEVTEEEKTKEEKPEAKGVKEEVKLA
Structure (SMILES),HDAC1 inhibitory activity relative to SAHA [1],HDAC6 inhibitory activity relative to SAHA [2],"antiproliferative activity, times higher than SAHA [3] [times]",level of acetyl-H3 and H4 [4],colony formation [5],G2/M [6] [%],S [6] [%],G0/G1 [6] [%],levels of CDK4 and Cyclin D1 [7],apoptosis of HepG2 cells ([8]; 0.2 µM) [%],apoptosis of HepG2 cells ([8]; 0.5 µM) [%],"expression of Cl-PARP, Cl-caspase 3 [9]",ROS levels [10],nuclear γH2AX levels [11],LDH release [12],GSDME N-terminal fragment level [13],levels of active caspase-3 [13],"tumor growth inhibition ([14]; 10 mg/kg, ip, every two days, three weeks)","Ac-H3/H4, Cl-caspase3 and GSDME-N in tumor tissues ([14]; IHC at end of treatment)",Ki67 immunostaining of tumor tissues ([14]; IHC at end of treatment)
"COc1ccc(N(Cc2csc(-c3ccccc3)n2)C(=O)CCCCCC(=O)NO)cc1 [Compound 15a, N^1-hydroxy-N^7-(4-methoxyphenyl)-N^7-((2-phenyl-4-thiazolyl)methyl)heptanediamide]",tenfold better,eightfold better,~25,increased the level of acetyl-H3 and H4 in a dose-dependent manner,suppress the formation of colonies in a dose-dependent manner,22.85,13.72,61.42,significantly reduced the levels of CDK4 and Cyclin D1 in a dose-dependent manner,28.2,46.5,"upregulate the expression of Cl-PARP, Cl-caspase 3 in a dose-dependent manner",dose-dependently increased,induce γH2AX expression at a much lower concentration range,markedly increased,elevated levels of the N-terminal fragment of gasdermin E (GSDME),elevated,superior inhibition observed at 10 mg/kg compared to that of SAHA,induced the increase of Ac- H3/H4,dose-dependent reduction in Ki67 immunostaining
"COc1ccc(N(Cc2csc(-c3ccc(C)cc3)n2)C(=O)CCCCCC(=O)NO)cc1 [Compound 15d, N^1-hydroxy-N^7-(4-methoxyphenyl)-N^7-((2-(4-tolyl)-4-thiazolyl)methyl)heptanediamide]",tenfold better,eightfold better,~15,increased the level of acetyl-H3 and H4 in a dose-dependent manner,suppress the formation of colonies in a dose-dependent manner,24.34,18.3,57.36,significantly reduced the levels of CDK4 and Cyclin D1 in a dose-dependent manner,30,41.9,"upregulate the expression of Cl-PARP, Cl-caspase 3 in a dose-dependent manner",dose-dependently increased,induce γH2AX expression at a much lower concentration range,markedly increased,elevated levels of the N-terminal fragment of gasdermin E (GSDME),elevated,–,–,–
